Assay results from different studies.
Compare with care: the assays were run in different laboratories.
Target: Receptor-interacting serine/threonine-protein kinase 1 (RIPK1, Homo sapiens, UniProt Q13546)
One construct used (Q13546 1-671): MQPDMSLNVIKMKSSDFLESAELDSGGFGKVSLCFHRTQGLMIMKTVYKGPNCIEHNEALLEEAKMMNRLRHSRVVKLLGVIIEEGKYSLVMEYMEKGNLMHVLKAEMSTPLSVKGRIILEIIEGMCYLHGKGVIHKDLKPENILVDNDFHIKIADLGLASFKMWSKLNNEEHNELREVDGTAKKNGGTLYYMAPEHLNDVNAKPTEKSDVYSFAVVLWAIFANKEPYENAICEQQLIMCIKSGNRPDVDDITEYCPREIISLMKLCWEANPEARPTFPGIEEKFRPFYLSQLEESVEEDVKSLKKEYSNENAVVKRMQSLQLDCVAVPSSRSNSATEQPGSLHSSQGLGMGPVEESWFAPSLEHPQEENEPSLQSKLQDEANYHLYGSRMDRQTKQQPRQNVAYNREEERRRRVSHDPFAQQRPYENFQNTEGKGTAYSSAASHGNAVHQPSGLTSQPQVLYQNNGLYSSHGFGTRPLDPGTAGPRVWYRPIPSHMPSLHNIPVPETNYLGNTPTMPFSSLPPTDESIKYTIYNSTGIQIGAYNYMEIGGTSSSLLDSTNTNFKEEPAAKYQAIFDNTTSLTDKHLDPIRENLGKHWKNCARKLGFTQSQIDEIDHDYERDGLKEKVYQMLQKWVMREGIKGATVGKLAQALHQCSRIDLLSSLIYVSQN

For `CC1CCCN1c1nccc(-c2cnn3ncccc23)n1` (stereo not drawn), the remaining binding was 100% (binding; 1 µM).
For `FC(F)(F)Oc1cccc(-c2cnc3ccc(-c4ccncc4)nn23)c1`, the remaining binding was 81% (binding; competition with immobilised ligand; 5 µM).
`Cc1cnc(Nc2ccc(C(=O)N3CCC(N4CCCC4)CC3)cc2)nc1-c1cc2ccccc2s1` gave a remaining binding of 1% (binding; competition with immobilised ligand; 1 µM).
`O=C(NCC1CCOCC1)c1n[nH]cc1NC(=O)c1c(F)cccc1F` has a remaining binding of 94% (binding; competition with immobilised ligand; 1 µM).
With `CN(CCCC(F)(F)F)c1nccc(-c2cnn3ncccc23)n1` the remaining binding was 97% (binding; 1 µM).
The remaining binding of `CNCc1ccccc1-c1csc([C@@H](C)Nc2nc(C)nc3cc(OC)c(OC)cc23)c1` is reported as 97% (cell-free assay; competition with immobilised ligand; 1 µM).
`CN(C)c1nccc(-c2cnn3ncccc23)n1` has a remaining binding of 98% (binding; 1 µM).
For `CCN1CCN(Cc2ccc(C(=O)Nc3ccc(C)c(Oc4ccc5c(c4)CC(=O)N5)c3)cc2C(F)(F)F)CC1`, the remaining binding was 86% (binding; competition with immobilised ligand; 1 µM).
For `CCc1ccccc1C(=O)Nc1n[nH]c2c(C)c(F)c(C3C(C#N)=C(C)N(C)C(C)=C3C#N)cc12`, the remaining binding was 100% (cell-free assay; competition with immobilised ligand; 1 µM).
`N[C@@H]1CCN(c2nccc(-c3cnn4ncccc34)n2)C1` has a remaining binding of 100% (binding; 1 µM).
The remaining binding of `O=C(N1CCS(=O)(=O)CC1)N1C[C@H](c2ccc(OC(F)(F)F)cc2)C[C@H](c2nc(C3CC3)no2)C1` is reported as 100% (cell-free assay; competition with immobilised ligand; 1 µM).
`O=C(c1ccc(Nc2nccc(-c3cc4ccccc4s3)n2)cc1)N1CCC(N2CCCC2)CC1` has a remaining binding of 23% (binding; competition with immobilised ligand; 1 µM).
For `CCCCN(CCCC)C(=O)CN1C[C@@H](c2cc(OC)c3c(c2)OCO3)[C@H](C(=O)O)[C@H]1CC(C)(C)CCC`, the remaining binding was 100% (cell-free assay; competition with immobilised ligand; 1 µM).
`CNC(=O)[C@@H]1CC[C@@H](n2c(-c3ccc4cnccc4c3)nc3ccc(C(=O)NCc4cccc(C(N)=O)c4)cc32)C1` has a remaining binding of 100% (binding; competition with immobilised ligand; 1 µM).
`CCC(=O)N[C@H]1CC[C@@H](C(=O)N(C)c2ccc(-c3nc4ccccc4o3)cc2)C1` has a remaining binding of 100% (cell-free assay; competition with immobilised ligand; 1 µM).
For `C=CC(=O)N1CCC(C(=O)NCC(=O)N2CCN(c3nc(-c4cnc(N)nc4C(F)F)nc(N4CCOCC4)n3)CC2)CC1`, the remaining binding was 100% (binding; competition with immobilised ligand; 1 µM).
`O=C1CCc2cc(Nc3cc(OC4CCOCC4)c([N+](=O)[O-])cc3Cl)ccc2N1` has a remaining binding of 100% (cell-free assay; competition with immobilised ligand; 1 µM).
`O=C(NCCCN1CCOCC1)c1ccc(Nc2nccc(-c3cc4ccccc4s3)n2)cc1` gave a remaining binding of 65% (binding; competition with immobilised ligand; 1 µM).
